According to PMC9899605 (Cancer Science, 2022):
Where two headings read alike, the source gives them in different places.

Assays:
MCF10A_HER2/insYVMA = test: Growth inhibition assay, MCF10A_HER2/insYVMA; format: cell-based; settings: Homo sapiens, 72 h, read-out: GI50 (nmol/L), mean ± SD
Procedure, shortened: (§1)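 Cell lines were STR-authenticated; MCF10A lines stably express mutant HER2. Test compounds were dissolved in DMSO and added to the cells. Growth was assessed 3 days after treatment, and GI50 was derived as the mean of three independent experiments.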

[1] = in rodents, cited from earlier work
BT-474 = test: Growth inhibition assay, BT-474; format: cell-based; settings: Homo sapiens, BT-474, 72 h, read-out: GI50 (nmol/L), mean ± SD
Procedure, shortened: as §1

NCI-H1781 = test: Growth inhibition assay, NCI-H1781; format: cell-based; settings: Homo sapiens, NCI-H1781, 72 h, read-out: GI50 (nmol/L), mean ± SD
Procedure, shortened: as §1

NCI-N87 = test: Growth inhibition assay, NCI-N87; format: cell-based; settings: Homo sapiens, NCI-N87, 72 h, read-out: GI50 (nmol/L), mean ± SD
Procedure, shortened: as §1

A-431 = test: Growth inhibition assay, A-431; format: cell-based; settings: Homo sapiens, A-431, 72 h, read-out: GI50 (nmol/L), mean ± SD
Procedure, shortened: as §1

NCI-H1975 = test: Growth inhibition assay, NCI-H1975; format: cell-based; settings: Homo sapiens, NCI-H1975, 72 h, read-out: GI50 (nmol/L), mean ± SD
NCI-H460 = test: Growth inhibition assay, NCI-H460; format: cell-based; settings: Homo sapiens, NCI-H460, 72 h, read-out: GI50 (nmol/L), mean ± SD
[2] = test system: NCI-H1975 EGFR D770_N771insSVD; test: Growth inhibition assay, NCI-H1975 EGFR D770_N771insSVD; format: cell-based; settings: Homo sapiens, NCI-H1975, 72 h, read-out: GI50 (nmol/L), mean ± SD
NIH/3T3_EGFR vIII = test: Growth inhibition assay, NIH/3T3_EGFR vIII; format: cell-based; settings: 72 h, read-out: GI50 (nmol/L), mean ± SD
[3] = test system: HER2/HER3 signaling in SK-BR-3 cell line; test: Western blot of HER2 signaling pathway in SK-BR-3 cells; format: cell-based
HCC827 = test: Growth inhibition assay, HCC827; format: cell-based; settings: Homo sapiens, HCC827, 72 h, read-out: GI50 (nmol/L), mean ± SD

GI50 (BT-474)	GI50 (NCI-H1781)	GI50 (A-431)	GI50 (NCI-H1975)	GI50 (NCI-H460)	GI50 [2]	GI50 (HCC827)	SMILES	GI50 (MCF10A_HER2/insYVMA)	Kp,uu,brain ([1]; no reference given)	GI50 (NCI-N87)	GI50 (NIH/3T3_EGFR vIII)	phosphorylation of HER2, HER3, and their downstream proteins [3]	phosphorylation of HER3 and its downstream targets, AKT and ERK, at 48 h [3]	Kp,uu,brain [1]
2.42 ± 2.34 nmol/L	13.8 ± 8.7 nmol/L	9.33 ± 0.72 nmol/L	108 ± 40 nmol/L	> 1000 nmol/L	–	–	CN(C)C/C=C/C(=O)Nc1cc2c(Nc3ccc(F)c(Cl)c3)ncnc2cc1O[C@H]1CCOC1 [Afatinib, afatinib]	102 ± 17 nmol/L	0.0062	1.47 ± 0.81 nmol/L	–	–	–	–
–	576 ± 282 nmol/L	424 ± 29 nmol/L	> 1000 nmol/L	> 1000 nmol/L	> 1000 nmol/L	679 ± 211 nmol/L	CS(=O)(=O)CCNCc1ccc(-c2ccc3ncnc(Nc4ccc(OCc5cccc(F)c5)c(Cl)c4)c3c2)o1 [Lapatinib]	> 1000 nmol/L	–	16.7 ± 10 nmol/L	> 1000 nmol/L	inhibited	increased	–
1.03 ± 0.69 nmol/L	15.4 ± 5.9 nmol/L	35.8 ± 9.7 nmol/L	236 ± 147 nmol/L	860 ± 67 nmol/L	130 ± 60 nmol/L	292 ± 187 nmol/L	CCOc1cc2ncc(C#N)c(Nc3ccc(OCc4ccccn4)c(Cl)c3)c2cc1NC(=O)/C=C/CN(C)C [Neratinib, neratinib]	84.3 ± 9 nmol/L	–	0.946 ± 0.771 nmol/L	114 ± 72 nmol/L	–	–	–
15.4 ± 12 nmol/L	82 ± 10 nmol/L	[…]	[…]	> 1000 nmol/L	154 ± 55 nmol/L	13.6 ± 10 nmol/L	C=CC(=O)Nc1cc(Nc2nccc(-c3cn(C)c4ccccc34)n2)c(OC)cc1N(C)CCN(C)C [Osimertinib, osimertinib]	> 1000 nmol/L	–	13.5 ± 8.3 nmol/L	253 ± 56 nmol/L	–	–	approximately 0.21
